The values that follow come from ChEMBL document CHEMBL1122917, “Vinblastin-23-oyl amino acid derivatives: chemistry, physicochemical data, toxicity, and antitumor activities against P388 and L1210 leukemias” (J Med Chem, 1985).

Test [1] relates to Mus musculus. Put plainly: 7 Percent increase in life span at dose 75 mg/kg/day in 7 mice implanted with P388 leukemia cell line for 1,8,15 schedule day in Exp-1. It is filed as functional.
For test [2], the system named is Mus musculus. Put plainly: Percent increase in life span at dose 56 mg/kg/day in 10 mice implanted with P388 leukemia cell line. It is filed as functional.
Test [3] deals with Mus musculus. Kind of test: Number of survivors on 60th day at dose 55 mg/kg/day in 10 mice implanted with P388 leukemia cell line for 1st scheduled day; 6/10. It is filed as functional.
Test [4] deals with Mus musculus. Put plainly: Number of survivors on 60th day at dose 58 mg/kg/day in 10 mice implanted with P388 leukemia cell line; 0/10. It is filed as functional.
Test [5] deals with Mus musculus. Put plainly: Percent increase in life span at dose 70 mg/kg/day in 10 mice implanted with P388 leukemia cell line. It is filed as functional. The essentials:
(§1)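 Female DBA2 mice inoculated iv on day 0 with 10^4 P388 cells; single iv treatment on day 1 with drug as sulfate salt in physiological saline. Survival followed; %ILS from all deaths and survivors as (T/C × 100) − 100, maximal MST 30 days; survivors counted on days 30 and 60. Most experiments confirmed three times.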

In test [6] the test system is Mus musculus. Kind of test: Number of survivors of DBA2 mice on 30th day after inoculation with L1210 leukemia cell line intravenously at a dose of 65 mg/kg/day; 0/10. It is filed as functional. The note with it: route intravenous.
The test system of test [7] is Mus musculus. Kind of test: Number of survivors on 60th day at dose 75 mg/kg/day in 7 mice implanted with P388 leukemia cell line for 1,8,15 scheduled days in Exp-1; 6/10. It is filed as functional.
Test [8] relates to Mus musculus. Put plainly: Percent increase in life span at dose 60 mg/kg/day in 10 mice implanted with P388 leukemia cell line for 1st schedule day. It is filed as functional.
Test [9] relates to Mus musculus. Put plainly: Number of survivors on 30th day at dose 20 mg/kg/day in 10 mice implanted with P388 leukemia cell line; 0/10. It is filed as functional.
The test system of test [10] is Mus musculus. Kind of test: Number of survivors on 60th day at dose 60 mg/kg/day in 10 mice implanted with P388 leukemia cell line; 3/10. It is filed as functional.
Test [11] relates to Mus musculus. Put plainly: Number of survivors on 60th day at dose 65 mg/kg/day in 10 mice implanted with P388 leukemia cell line; 7/9. It is filed as functional.
Test [12] concerns Mus musculus. Put plainly: Number of survivors on 30th day at dose 58 mg/kg/day in 10 mice implanted with P388 leukemia cell line;2/10. It is filed as functional.
The subject of test [13] is Mus musculus. Put plainly: Number of survivors of DBA2 mice on 60th day after inoculation with L1210 leukemia cell line intravenously at a dose of 60 mg/kg/day; 0/10. It is filed as functional. The note with it: route intravenous.
Test [14] deals with Mus musculus. Put plainly: Number of survivors of DBA2 mice on 60th day after inoculation with L1210 leukemia cell line intravenously at a dose of 65 mg/kg/day; 0/10. It is filed as functional. Particulars: route intravenous.
Test [15] has as its system Mus musculus. Put plainly: Number of survivors on 60th day at dose 6 mg/kg/day in 7 mice implanted with P388 leukemia cell line for 1,8.15 scheduled days from Exp-2; 0/10. It is filed as functional.
Test [16] has as its system Mus musculus. Kind of test: Number of survivors on 60th day at dose 5 mg/kg/day in 9 mice implanted with P388 leukemia cell line; 0/10. It is filed as functional.
The test system of test [17] is Mus musculus. Kind of test: Number of survivors of DBA2 mice on 60th day after inoculation with L1210 leukemia cell line intravenously at a dose of 10 mg/kg/day; 0/10. It is filed as functional. Particulars: route intravenous.
Test [18] relates to Mus musculus. Put plainly: Number of survivors on 30th day at dose 9 mg/kg/day in 10 mice implanted with P388 leukemia cell line; 3/10. It is filed as functional.
Test [19] has as its system Mus musculus. Put plainly: Percent increase in life span at dose 10 mg/kg/day in 10 mice implanted with P388 leukemia cell line. It is filed as functional. The essentials: as §1
Test [20] deals with Mus musculus. Kind of test: Number of survivors on 60th day at dose 10 mg/kg/day in 10 mice implanted with P388 leukemia cell line; 0/10. It is filed as functional.
For test [21], the system named is Mus musculus. Put plainly: Number of survivors on 60th day at dose 11 mg/kg/day in 10 mice implanted with P388 leukemia cell line; 0/10. It is filed as functional.
The test system of test [22] is Mus musculus. Kind of test: Number of survivors on 30th day at dose 6 mg/kg/day in 10 mice implanted with P388 leukemia cell line; 0 /10. It is filed as functional.
The subject of test [23] is Mus musculus. Kind of test: Number of survivors on 30th day at dose 8 mg/kg/day in 9 mice implanted with P388 leukemia cell line; 0 /9. It is filed as functional.
Test [24] has as its system Mus musculus. Put plainly: Number of survivors of DBA2 mice on 60th day after inoculation with L1210 leukemia cell line intraperitoneally at a dose of 2 mg/kg/day; 0/11. It is filed as functional. The note with it: route intraperitoneal.
The subject of test [25] is Mus musculus. Kind of test: Percent increase in life span of DBA2 mice after inoculation with L1210 leukemia intravenously at a dose of 0.5 mg/kg per day. It is filed as functional. The note with it: route intravenous.
Test [26] concerns Mus musculus. Put plainly: Percent increase in life span of DBA2 mice after inoculation with L1210 leukemia intravenously at a dose of 1.5 mg/kg per day. It is filed as functional. Particulars: route intravenous.
Test [27] concerns Mus musculus. Kind of test: Percent increase in life span of DBA2 mice after inoculation with L1210 leukemia intravenously at a dose of 2 mg/kg per day. It is filed as functional. Particulars: route intravenous.
Test [28] has as its system Mus musculus. Put plainly: Number of survivors of DBA2 mice on 30th day after inoculation with L1210 leukemia cell line intraperitoneally at a dose of 1 mg/kg/day; 0/10. The note with it: route intraperitoneal. It is filed as functional.
In test [29] the test system is Mus musculus. Kind of test: Number of survivors on 60th day at dose 1.5 mg/kg/day in 10 mice implanted with P388 leukemia cell line; 0/10. It is filed as functional.
Test [30] deals with Mus musculus. Put plainly: Number of survivors on 30th day at dose 1 mg/kg/day in 10 mice implanted with P388 leukemia cell line; 0/10. It is filed as functional.
The subject of test [31] is Mus musculus. Put plainly: Percent increase in life span of BDF1 mice after inoculation with P388 leukemia intraperitoneally at a dose of 1 mg/kg per day. Particulars: P388, ip.
In test [32] the test system is Mus musculus. Put plainly: Percent increase in life span of BDF1 mice after inoculation with P388 leukemia intraperitoneally at a dose of 2.7 mg/kg per day. Particulars: P388, ip.
The subject of test [33] is Mus musculus. Put plainly: Number of survivors of DBA2 mice on 60th day after inoculation with L1210 leukemia cell line intraperitoneally at a dose of 0.30 mg/kg/day; 0/10. It is filed as functional. The note with it: route intraperitoneal.
The test system of test [34] is Mus musculus. Kind of test: Number of survivors of DBA2 mice on 60th day after inoculation with L1210 leukemia cell line intraperitoneally at a dose of 2.5 mg/kg/day; 0/10. Particulars: route intraperitoneal. It is filed as functional.
Test [35] relates to Mus musculus. Kind of test: Percent increase in life span at dose 2 mg/kg/day in 10 mice implanted with P388 leukemia cell line for 1st scheduled day. It is filed as functional.
Test [36] has as its system Mus musculus. Put plainly: Percent increase in life span at dose 2.5 mg/kg/day in 7 mice implanted with P388 leukemia cell line for 1,8,15 scheduled days from Exp-1. It is filed as functional.
Test [37] relates to Mus musculus. Put plainly: Number of survivors of DBA2 mice on 30th day after inoculation with L1210 leukemia cell line intravenously at a dose of 2.5 mg/kg/day; 0/11. It is filed as functional. The note with it: route intravenous.
The subject of test [38] is Mus musculus. Kind of test: Percent increase in life span of BDF1 mice after inoculation with P388 leukemia intraperitoneally at a dose of 2.5 mg/kg per day. The note with it: P388, ip.
Test [39] relates to Mus musculus. Kind of test: Percent increase in life span of BDF1 mice after inoculation with P388 leukemia cells intraperitoneally at a dose of 0.30 mg/kg per day for 1-9 scheduled days. The note with it: P388, ip.

Where only a bound is given, the exact number is not on record here.

Consider `CCOC(=O)[C@H](Cc1c[nH]c2ccccc12)NC(=O)[C@@]1(O)[C@H](O)[C@]2(CC)C=CCN3CC[C@@]4(c5cc([C@@]6(C(=O)OC)C[C@H]7C[N@](CCc8c6[nH]c6ccccc86)C[C@](O)(CC)C7)c(OC)cc5N(C)[C@@]14C)[C@@H]32`, for which the increase in life span (ILS) (usually how much longer treated animals lived than controls) at 75 mg/kg/day in [1] stood at 108%. Also, in test [2], the ILS at 56 mg/kg/day is 113%. For the same compound, the Survivors is 6 in test [3]; 0 in test [4]; 0 in [6]; 6 in [7]; 0 in test [9]; 3 in test [10]. For the same compound, the Survivors in test [11] was determined as 7; in [12], 2; in test [13], 0; in test [14], 0. Moreover, in test [5], the ILS at 70 mg/kg/day stood at 160%. The ILS at 60 mg/kg/day in test [8] is > 224%.
As for `CCOC(=O)[C@@H](NC(=O)[C@@]1(O)[C@H](O)[C@]2(CC)C=CCN3CC[C@@]4(c5cc([C@@]6(C(=O)OC)C[C@H]7C[N@](CCc8c6[nH]c6ccccc86)C[C@](O)(CC)C7)c(OC)cc5N(C)[C@@]14C)[C@@H]32)[C@@H](C)CC`, the Survivors in test [15] stood at 0; in [16], 0; in test [17], 0; in test [18], 3.
`CC[C@]1(O)C[C@@H]2CN(CCc3c([nH]c4ccccc34)[C@@](C(=O)OC)(c3cc4c(cc3OC)N(C)[C@H]3[C@@](O)(C(=O)OC)[C@H](OC(C)=O)[C@]5(CC)C=CCN6CC[C@]43[C@@H]65)C2)C1` [VINBLASTINE] returned an ILS at 10 mg/kg/day in test [19] of 81%. The Survivors in [20], in test [21], in test [22] and in [23] was 0 each time.
Consider `CC[C@]1(O)C[C@H]2CN(CCc3c([nH]c4ccccc34)[C@@](C(=O)OC)(c3cc4c(cc3OC)N(C=O)[C@H]3[C@@](O)(C(=O)OC)[C@H](OC(C)=O)[C@]5(CC)C=CCN6CC[C@]43[C@@H]65)C2)C1` [VINCRISTINE], for which the Survivors in test [24], in test [28], in test [29] and in [30] was 0 throughout. The same compound displayed an ILS at 0.5 mg/kg/day in test [25] of 1%. Moreover, the ILS at 1.5 mg/kg/day in [26] turned out to be 12%. The compound also gave an ILS at 2 mg/kg/day in test [27] of 16%. Also, in test [31], the ILS at 1 mg/kg/day worked out at 47%. Moreover, in [32], the ILS at 2.7 mg/kg/day amounted to 64%.
Turning to `CC[C@]1(O)C[C@@H]2CN(CCc3c([nH]c4ccccc34)[C@@](C(=O)OC)(c3cc4c(cc3OC)N(C)[C@H]3[C@@](O)(C(N)=O)[C@H](O)[C@]5(CC)C=CCN6CC[C@]43[C@@H]65)C2)C1` [VINDESINE], the Survivors in [33], in [34] and in test [37] was 0 throughout. For the same compound, in test [35], the ILS at 2 mg/kg/day came out at 28%. In addition, the increase in lifespan (ILS) at 2.5 mg/kg/day worked out at 31% in test [36] and 150% in test [38]. This compound had an ILS at 0.3 mg/kg/day in [39] of 95%.
